Source: ChEMBL document CHEMBL4043134, “Isolation and lipolytic activity of eurycomanone and its epoxy derivative from Eurycoma longifolia” (Bioorg Med Chem, 2017)
The source made the active and inactive calls. The calls are words filed in the database; no cut-off is given here.

Columns and labels:
3T3-L1 [1] = test: Antiobesity activity in mouse 3T3L1 cells assessed as increase in glycerol release up to 100 uM after 24 hrs relative to control; type: functional, cell-based
Outline: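 Mouse 3T3-L1 preadipocytes were differentiated from day 0 (one day post-confluence) in 10% FBS/DMEM with 0.5 mM IBMX, 0.25 μM DEX and 5 μg/mL insulin, then switched to insulin medium, then plain medium; used on day 8. Samples were dissolved in DMSO and diluted into phenol-red-free DMEM, applied for 24 h. Medium glycerol was measured with free glycerol reagent (37 °C, 5 min, A540) relative to control; 1 μM isoproterenol positive control; mean ± SEM, n=6, Dunnett's test.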

3T3-L1 [2] = test: Antiobesity activity in mouse 3T3L1 cells assessed as reduction in accumulation of lipid droplets up to 100 uM administered on day 4 post differentiation induction measured on day 9 by Oil Red O staining-based microscopic analysis relative to control; type: functional, cell-based
Mus musculus [3] = test: Activation of ERK in mouse 3T3-L1 cells assessed as lipolytic activity by measuring increase in glycerol release at 25 uM administered 1 hr after ERK inhibitor addition measured after 24 hrs in presence of 20 uM ERK inhibitor PD 98059; type: cell-based
Outline: (§1)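 Day-8 differentiated 3T3-L1 adipocytes were preincubated with the specified inhibitor for 1 h, then incubated with sample plus inhibitor for 24 h in phenol-red-free DMEM. Released glycerol in the medium was quantified with free glycerol reagent (37 °C, 5 min, A540) and expressed relative to control.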

3T3-L1 [4] = test: Cytotoxicity against mouse 3T3L1 cells assessed as reduction in cell viability up to 100 uM after 6 to 48 hrs by CCK-8 assay; type: cell-based
3T3-L1 [5] = test: Antiobesity activity in mouse 3T3L1 cells assessed as increase in glycerol release after 24 hrs; type: functional, cell-based; conditions: for EC50: 3T3-L1, 24 h
Outline: (§2)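 3T3-L1 preadipocytes were differentiated with IBMX (0.5 mM), DEX (0.25 μM) and insulin (5 μg/mL) from day 0, then insulin alone, then plain 10% FBS/DMEM. On day 8 they were exposed to sample (DMSO stock diluted in phenol-red-free DMEM) for 24 h. Medium was mixed with free glycerol reagent (37 °C, 5 min) and read at A540, relative to control. Mean ± SEM, n=6.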

Mus musculus [6] = organism: Mus musculus; test: Induction of PKA phosphorylation in mouse 3T3-L1 cells at 12.5 uM in presence of 20 uM H-89 by immunoblotting; type: cell-based
[7] = target: Beta-3 adrenergic receptor (Mus musculus) (UniProt P25962); test: Activation of beta3 adrenergic receptor in mouse 3T3-L1 cells assessed as lipolytic activity by measuring increase in glycerol release at 25 uM administered 1 hr after beta3 adrenergic receptor inhibitor addition measured after 24 hrs in presence of 20 uM […] inhibitor propranolol; type: cell-based; outline: as §1
3T3-L1 [8] = test: Antiobesity activity in mouse 3T3L1 cells assessed as reduction in accumulation of lipid droplets administered on day 4 post differentiation induction measured on day 9 by Oil Red O staining-based microscopic analysis; type: functional, cell-based
Mus musculus [9] = test: Activation of PKA in mouse 3T3-L1 cells assessed as lipolytic activity by measuring increase in glycerol release at 25 uM administered 1 hr after PKA inhibitor addition measured after 24 hrs in presence of 20 uM PKA inhibitor H-89; type: cell-based; outline: as §1
3T3-L1 [10] = test: Antiobesity activity in mouse 3T3L1 cells assessed as glycerol release at 1 uM after 24 hrs relative to control; type: functional; outline: as §2

Beta-3 adrenergic receptor (Mus musculus), sequence (P25962 whole entry): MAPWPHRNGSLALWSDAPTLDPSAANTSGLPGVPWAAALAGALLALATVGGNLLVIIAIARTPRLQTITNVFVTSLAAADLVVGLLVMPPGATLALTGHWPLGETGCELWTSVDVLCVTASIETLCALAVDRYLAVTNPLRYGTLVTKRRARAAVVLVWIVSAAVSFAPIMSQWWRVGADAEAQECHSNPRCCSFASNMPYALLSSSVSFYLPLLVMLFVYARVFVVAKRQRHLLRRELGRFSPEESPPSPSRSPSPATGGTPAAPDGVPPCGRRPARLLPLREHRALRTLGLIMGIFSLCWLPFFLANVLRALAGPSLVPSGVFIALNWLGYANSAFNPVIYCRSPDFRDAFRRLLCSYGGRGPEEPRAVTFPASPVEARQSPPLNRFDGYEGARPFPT

Compound: CC1=CC(=O)[C@@H](O)[C@]2(C)C3[C@]4(O)OC[C@@]35[C@@H](C[C@@H]12)OC(=O)[C@H](O)[C@@]5(O)[C@@](O)(CO)[C@H]4O (some centres undefined)
- Activity (3T3-L1 [1]): inactive
- Activity (3T3-L1 [2]): inactive

Compound: C=C1[C@@H](O)[C@@]2(O)OC[C@]34C2[C@@]2(C)[C@H](O)C(=O)C=C(C)[C@@H]2C[C@H]3OC(=O)[C@H](O)[C@@]14O (some centres undefined)
- Activity (Mus musculus [3]): inactive
- Activity (3T3-L1 [4]): Non-Toxic
- Activity (3T3-L1 [5]): Dose-dependent effect
- EC50 (3T3-L1 [5]): 14.6 µM
- Activity (Mus musculus [6]): Active
- Activity [7]: inactive
- Activity (3T3-L1 [8]): Dose-dependent effect
- Activity (Mus musculus [9]): Active

Compound: CC(C)NCC(O)c1ccc(O)c(O)c1 (centres undefined) [ISOPROTERENOL]
- Activity (3T3-L1 [10]): 322%

Compound: CC1=CC(=O)[C@@H](O)[C@]2(C)C3[C@]4(O)OC[C@@]35[C@@H](C[C@@H]12)OC(=O)[C@H](O)[C@@]5(O)[C@@]1(CO1)[C@H]4O (some centres undefined)
- Activity (Mus musculus [3]): inactive
- Activity (3T3-L1 [4]): Non-Toxic
- Activity (3T3-L1 [5]): Dose-dependent effect
- EC50 (3T3-L1 [5]): 8.6 µM
- Activity (Mus musculus [6]): Active
- Activity [7]: inactive
- Activity (3T3-L1 [8]): Dose-dependent effect
- Activity (Mus musculus [9]): Active
